The source made the active and inactive calls. No cut-off for these calls is given here.
Legend:
MDA-MB-231 = assay: Cytotoxicity against human MDA-MB-231 cells at 50 uM after 3 hrs by MTT assay; assay type: cell-based; settings: mda-mb-231, 3 h
Procedure, shortened: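 MTT conversion read-out, following Denisot et al. Tested at 2.5, 10 and 50 µM with 3 h incubation.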

[1] = molecular target: T1, Estradiol 17-beta-dehydrogenase 2 (Rattus norvegicus) (UniProt Q62730); assay: Inhibition of 17beta-HSD2 in rat liver microsomal fraction assessed as inhibition of [3H]E2 conversion to E1 at 1 uM by scintillation counting analysis; assay type: microsomes
T1 sequence (whole entry): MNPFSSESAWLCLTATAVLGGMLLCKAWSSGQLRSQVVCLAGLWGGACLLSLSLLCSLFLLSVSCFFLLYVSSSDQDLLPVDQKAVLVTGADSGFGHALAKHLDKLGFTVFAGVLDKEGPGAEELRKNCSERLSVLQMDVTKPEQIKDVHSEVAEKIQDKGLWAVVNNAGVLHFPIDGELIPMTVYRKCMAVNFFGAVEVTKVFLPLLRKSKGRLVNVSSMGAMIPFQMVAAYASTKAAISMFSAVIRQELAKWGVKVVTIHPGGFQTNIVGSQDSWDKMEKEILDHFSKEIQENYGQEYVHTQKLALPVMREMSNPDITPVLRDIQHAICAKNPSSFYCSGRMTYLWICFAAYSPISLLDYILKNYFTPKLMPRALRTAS
Procedure, shortened: (§1)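 Cell-free assay measuring percent inhibition of the E2-to-E1 transformation. Enzyme source was the microsomal fraction of rat or mouse liver, or of Callithrix jacchus placenta for the marmoset.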

[2] = molecular target: T2, 17-beta-hydroxysteroid dehydrogenase type 1 (Homo sapiens) (UniProt P14061); settings: at 1 µM;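 note: enzyme source was human placental cytosol with tritiated estrone as substrate, 10 min reaction, conversion quantified by HPLC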
T2 sequence (whole entry): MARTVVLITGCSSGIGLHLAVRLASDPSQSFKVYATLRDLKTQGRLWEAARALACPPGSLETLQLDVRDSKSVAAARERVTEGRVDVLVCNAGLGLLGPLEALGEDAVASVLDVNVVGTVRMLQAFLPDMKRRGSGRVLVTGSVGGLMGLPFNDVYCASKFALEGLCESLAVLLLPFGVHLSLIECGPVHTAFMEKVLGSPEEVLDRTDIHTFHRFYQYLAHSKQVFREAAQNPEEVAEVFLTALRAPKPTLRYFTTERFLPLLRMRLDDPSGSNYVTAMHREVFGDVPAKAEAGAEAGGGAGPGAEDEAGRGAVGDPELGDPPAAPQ

[3] = molecular target: T3, Estradiol 17-beta-dehydrogenase 2 (Mus musculus) (UniProt P51658); assay: Inhibition of 17beta-HSD2 in mouse liver microsomal fraction assessed as inhibition of [3H]E2 conversion to E1 at 1 uM by scintillation counting analysis; assay type: microsomes; procedure, shortened: as §1
T3 sequence (whole entry): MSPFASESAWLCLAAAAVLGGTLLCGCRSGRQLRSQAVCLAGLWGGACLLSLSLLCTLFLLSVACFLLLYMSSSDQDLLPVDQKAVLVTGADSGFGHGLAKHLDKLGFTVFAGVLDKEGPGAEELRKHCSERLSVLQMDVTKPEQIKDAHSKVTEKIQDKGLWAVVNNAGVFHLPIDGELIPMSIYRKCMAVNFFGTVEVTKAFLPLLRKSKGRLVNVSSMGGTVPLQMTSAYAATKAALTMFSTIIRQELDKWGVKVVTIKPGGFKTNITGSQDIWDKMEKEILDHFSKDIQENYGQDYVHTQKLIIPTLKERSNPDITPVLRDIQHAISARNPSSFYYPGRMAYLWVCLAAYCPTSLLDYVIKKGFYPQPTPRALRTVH

Callithrix jacchus = species on record: Callithrix jacchus; assay: Inhibition of 17beta-HSD2 in common marmoset placental microsomal fraction assessed as inhibition of [3H]E2 conversion to E1 at 1 uM by scintillation counting analysis; assay type: microsomes; settings: Placenta; procedure, shortened: as §1
[4] = molecular target: T4, Peroxisomal multifunctional enzyme type 2 (Homo sapiens) (UniProt P51659); assay: Inhibition of human recombinant 17beta-HSD4 SDR domain expressed in Escherichia coli using [6,7-3H]E2 as substrate at 1 uM by scintillation counting analysis
T4 sequence (whole entry): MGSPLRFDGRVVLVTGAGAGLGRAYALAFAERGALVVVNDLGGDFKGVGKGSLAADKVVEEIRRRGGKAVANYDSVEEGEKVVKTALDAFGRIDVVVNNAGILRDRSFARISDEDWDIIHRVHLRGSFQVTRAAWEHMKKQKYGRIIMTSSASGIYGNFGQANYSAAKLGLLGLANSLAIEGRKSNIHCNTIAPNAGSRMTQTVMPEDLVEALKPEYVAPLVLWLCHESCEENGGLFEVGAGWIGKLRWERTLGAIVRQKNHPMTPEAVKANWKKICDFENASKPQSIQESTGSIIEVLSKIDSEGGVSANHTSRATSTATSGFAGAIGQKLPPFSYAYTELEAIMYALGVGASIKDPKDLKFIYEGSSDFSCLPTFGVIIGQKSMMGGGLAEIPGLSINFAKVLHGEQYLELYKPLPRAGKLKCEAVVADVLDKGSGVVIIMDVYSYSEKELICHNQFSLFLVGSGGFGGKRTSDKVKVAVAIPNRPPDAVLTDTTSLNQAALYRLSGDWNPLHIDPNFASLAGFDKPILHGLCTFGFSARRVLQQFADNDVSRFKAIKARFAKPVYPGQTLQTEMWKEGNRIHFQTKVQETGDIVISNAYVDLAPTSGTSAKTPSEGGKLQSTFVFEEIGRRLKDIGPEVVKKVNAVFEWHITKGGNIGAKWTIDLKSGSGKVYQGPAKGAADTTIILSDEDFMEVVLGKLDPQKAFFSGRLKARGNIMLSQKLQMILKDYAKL

[5] = molecular target: T5, 17-beta-hydroxysteroid dehydrogenase type 2 (Homo sapiens) (UniProt P37059); settings: Placenta, Microsomal, at 1 µM;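 note: [3H]estradiol served as substrate, with HPLC analysis after 20 min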
T5 sequence (whole entry): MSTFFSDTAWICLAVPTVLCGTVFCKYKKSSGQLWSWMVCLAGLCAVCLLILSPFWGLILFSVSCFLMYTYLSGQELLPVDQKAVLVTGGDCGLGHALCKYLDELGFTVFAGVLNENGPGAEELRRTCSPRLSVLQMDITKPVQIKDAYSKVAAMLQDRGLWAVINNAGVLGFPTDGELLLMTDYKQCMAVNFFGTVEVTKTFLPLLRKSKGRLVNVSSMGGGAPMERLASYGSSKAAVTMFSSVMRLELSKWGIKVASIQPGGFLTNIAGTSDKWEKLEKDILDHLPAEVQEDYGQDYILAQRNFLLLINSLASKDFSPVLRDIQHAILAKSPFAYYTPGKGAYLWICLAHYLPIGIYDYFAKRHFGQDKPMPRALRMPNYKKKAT

Structure (SMILES)	Activity (MDA-MB-231)	inhibition [1]	inhibition [2]	inhibition [3]	inhibition (Callithrix jacchus)	inhibition [4]	inhibition [5]
COc1cccc(N(C)C(=O)c2ccc(-c3cccc(OC)c3F)s2)c1	Non-toxic	inactive	17%	26%	45%	inactive	93%
COc1cccc(-c2ccc(C(=O)N(C)Cc3cccc(O)c3)s2)c1F	Non-toxic	25%	< 10%	65%	47%	inactive	89%
